Most compounds without a hit are left out; they make up all but 5.8% or so of the library.
IDH1 mut inh – IDH1 R132H (human) inhibition; O75874; IDH1 R132H reductase, diaphorase/resazurin fluorescence, 60 min; inhibition, % at 10 µM; hit rate 0.18% among 70,000; in the data active = inhibition above about 34%; inconclusive = no clear call, values can overlap the other calls; inactive = below about 11%;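 also: 0% = DMSO and 100% = no enzyme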
Target sequence (O75874 whole entry R132H): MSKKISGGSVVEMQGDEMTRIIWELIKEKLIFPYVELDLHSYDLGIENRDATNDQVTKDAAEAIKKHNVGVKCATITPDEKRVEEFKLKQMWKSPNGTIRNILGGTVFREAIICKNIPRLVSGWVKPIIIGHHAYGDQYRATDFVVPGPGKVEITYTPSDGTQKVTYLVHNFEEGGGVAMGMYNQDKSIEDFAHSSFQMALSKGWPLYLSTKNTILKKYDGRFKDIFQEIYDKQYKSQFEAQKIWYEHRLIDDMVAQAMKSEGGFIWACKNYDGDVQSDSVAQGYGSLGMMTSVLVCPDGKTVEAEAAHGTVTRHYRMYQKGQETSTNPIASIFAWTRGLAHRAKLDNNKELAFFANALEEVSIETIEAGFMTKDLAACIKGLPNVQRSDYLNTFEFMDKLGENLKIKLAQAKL
T cruzi growth-1 – blocks T. cruzi growth in NIH3T3 culture; inhibition, % at 8.34 µM; hit rate 5.9% among 77,000; T. cruzi beta-gal in NIH3T3, GalScreen luminescence, 90 h;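 active = mean inhibition above about 93%, with at least 55% of replicates each passing it, limit read from the data, passing the limit was not always enough; inconclusive = only one of those two conditions holds; inactive = neither condition holds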
KDM4C inh – KDM4C (human) demethylase inhibition. Q9H3R0. GST-KDM4C 2-372, H3K9me3 peptide, LANCE TR-FRET. inhibition, % at 12.5 µM. hit rate 0.15% among 96,000. AID 720574;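 active = mean replicate inhibition above about 25%, with at least 55% of replicates also reaching it, limit read from the data, passing the limit was not always enough; inconclusive = only one of those two conditions met; inactive = neither condition met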
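Test system: N-terminal GST-fused human GASC-1 (KDM4C) fragment, residues 2-372; quantity: GASC-1 enzyme at 10 nM final in reaction; dosing: single dose; schedule: 30 min demethylation and 1 h detection at room temperature; signal: LANCE TR-FRET, excitation 340 nm, emissions 618 and 671 nm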
Pf Dd2 inh – P. falciparum Dd2 growth inhibition | hit rate 2.3% among 94,000 | activity change, % at 10 µM | AID 1159554 | SYBR Green, 72 h; active compounds read low; in the data active = activity change below about -80%; inconclusive = no clear call, values can overlap the other calls
T cruzi growth-2 – inhibitors of T. cruzi proliferation; T. cruzi beta-gal in NIH3T3, GalScreen luminescence, 90 h; inhibition, % at 8.35 µM; hit rate 72% among 5,600; shares compounds with T cruzi growth-1;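 active = mean replicate inhibition above about 95% and at least 55% of replicates individually reaching it, limit read from the data; inconclusive = only one of the two criteria is met; inactive = neither criterion is met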
T cruzi growth-3 – blocks T. cruzi growth in NIH3T3 host cells; shares compounds with T cruzi growth-1; T. cruzi beta-gal in NIH3T3, GalScreen luminescence, 90 h; inhibition, % at 2.09 µM; hit rate 21% among 5,600;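 active = mean inhibition above about 95%, with at least 55% of replicates also reaching it, limit read from the data; inconclusive = meets just one of the two conditions; inactive = meets neither condition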;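 also: plate controls were neutral control median for no effect and positive control median for full effect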
3T3 cytotox – kills mouse NIH/3T3 fibroblasts; hit rate 14% among 5,600; NIH/3T3 viability, CellTiter-Glo ATP luminescence, 90 h; cytotoxicity (signal decrease), % at 8.35 µM; AID 651742; shares compounds with T cruzi growth-1;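 active = mean signal decrease across replicates above about 35% based on untreated-well scatter, with enough replicates individually passing, limit read from the data; inconclusive = no rule stated though some were filed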;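 also: 0% = median of neutral control wells and 100% = median of positive control wells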
3T3 cytotox 2 – NIH/3T3 (mouse) viability loss | shares compounds with T cruzi growth-1 | NIH/3T3 viability, CellTiter-Glo ATP luminescence, 90 h | inhibition, % at 24.9 µM | hit rate 56% among 5,600 | AID 651744;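 active = mean loss of cell viability signal at or above a set limit, and enough replicates individually reaching it; inconclusive = meets only the mean limit or only the replicate share; inactive = meets neither condition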;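 also: 0% = median of neutral control wells and 100% = median of positive control wells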
The depositor's hits bear a star; ? = inconclusive; nt = not tested or not shown; + = active, no number.

SMILES	IDH1 mut inh	T cruzi growth-1	KDM4C inh	Pf Dd2 inh	T cruzi growth-2	T cruzi growth-3	3T3 cytotox	3T3 cytotox 2
CC(C)CC#Cc1ccc2c(c1)O[C@@H](CN(C)Cc1ccccc1)[C@@H](C)CN([C@H](C)CO)S2(=O)=O	5	0	0	17	nt	nt	nt	nt
O=C(C[C@@H]1C[C@@H]2c3cc(NC(=O)c4ccc5c(c4)OCO5)ccc3O[C@@H]2[C@H](CO)O1)NCc1ccc(Cl)cc1	0	9	-1	-10	nt	nt	nt	nt
C[C@H]1CN([C@@H](C)CO)C(=O)c2cc(NC(=O)c3ccncc3)ccc2O[C@@H]1CN(C)C	0	9	1	1	nt	nt	nt	nt
CC(C)CC#Cc1ccc2c(c1)O[C@H](CN(C)C(=O)Cc1ccccc1)[C@@H](C)CN([C@@H](C)CO)S2(=O)=O	0	127*	-1	-64	104*	111*	-2	104*
C[C@H](CO)N1C[C@H](C)[C@H](CN(C)Cc2ccccc2)OCCCC[C@H](C)Oc2ccc(NC(=O)Nc3ccc(F)cc3)cc2C1=O	nt	?	-2	4	97*	114*	23	104*
CN1C(=O)c2cc(NC(=O)c3ccc(C(F)(F)F)cc3)ccc2OC[C@@H]2O[C@H](CC(=O)O)CC[C@H]21	nt	9	5	2	nt	nt	nt	nt
C[C@@H](O)C#Cc1ccc([C@@H]2[C@H]3CN(S(=O)(=O)Cc4ccccc4)CCCCN3[C@H]2CO)cc1	nt	48	0	-5	nt	nt	nt	nt
C[C@@H]1CCCCO[C@@H](CN(C)C(=O)Nc2ccccc2)[C@H](C)CN([C@H](C)CO)C(=O)c2cc(NC(=O)NC3CCCCC3)ccc2O1	-3	105*	-1	-48	101*	47	14	11
COCC#Cc1cnc2c(c1)C(=O)N([C@@H](C)CO)C[C@@H](C)[C@H](CN(C)C(=O)C1CC1)O2	nt	112*	-1	34	39	2	24	?
Cc1ccc(S(=O)(=O)N(C)C[C@H]2OCCCC[C@@H](C)Oc3ccc(NC(=O)Nc4ccc(C(F)(F)F)cc4)cc3C(=O)N([C@@H](C)CO)C[C@@H]2C)cc1	nt	nt	0	-79	nt	nt	nt	nt
CN(C)C(=O)[C@@H]1[C@@H](CO)[C@@H]2Cn3c(ccc(C4=CCCCC4)c3=O)[C@@H]2N1Cc1ccccn1	nt	+	1	nt	-5	6	3	39*
C[C@@H]1CCCCO[C@H](CN(C)Cc2ccc(C(F)(F)F)cc2)[C@H](C)CN([C@@H](C)CO)C(=O)c2cc(NS(=O)(=O)c3cccs3)ccc2O1	1	113*	-2	-44	97*	104*	18	103*
Cc1noc(C)c1NC(=O)N1C[C@@H](O)COC[C@@H]2O[C@H](CC(=O)NCC3CC3)CC[C@H]21	nt	?	4	nt	?	4	-1	-3
O=S(=O)(Cc1ccccc1)N1CCCCN2[C@H](CO)[C@@H](c3ccc(-c4cncnc4)cc3)[C@@H]2C1	nt	65	-1	-9	nt	nt	nt	nt
CCCNC(=O)C[C@H]1C[C@H]2c3cc(NC(=O)Nc4ccccc4F)ccc3O[C@H]2[C@H](CO)O1	0	25	0	-14	nt	nt	nt	nt
C[C@@H]1CCCCO[C@@H](CN(C)Cc2ccc(C(F)(F)F)cc2)[C@@H](C)CN([C@H](C)CO)C(=O)c2cc(NC(=O)Nc3ccc(C(F)(F)F)cc3)ccc2O1	nt	99*	0	62	112*	105*	18	6
CN1C(=O)c2cc(NC(=O)c3cccc(Cl)c3)ccc2OC[C@@H]2O[C@@H](CC(=O)NC3CCCCC3)CC[C@H]21	nt	96*	3	-7	?	43	9	?
O=C(C[C@H]1CC[C@H]2[C@@H](COC[C@H](O)CN2C(=O)Nc2ccc(Cl)c(Cl)c2)O1)NCc1ccc(Cl)cc1	nt	?	2	-11	93	24	16	102*
COc1ccc(CN(C)C[C@H]2OCCCC[C@H](C)Oc3ccc(NC(=O)Nc4ccc(C(F)(F)F)cc4)cc3C(=O)N([C@H](C)CO)C[C@@H]2C)cc1	1	52	-3	-37	nt	nt	nt	nt
Cc1ccc(-c2ccc3c(c2)O[C@@H](CN(C)C(=O)Nc2ccccc2)[C@H](C)CN([C@H](C)CO)S3(=O)=O)cc1	0	nt	-1	-36	nt	nt	nt	nt
COc1ccc(NC(=O)N(C)C[C@@H]2OCCCC[C@H](C)Oc3ccc(NC(=O)Nc4ccc(F)cc4)cc3C(=O)N([C@@H](C)CO)C[C@@H]2C)cc1	nt	101*	-3	-11	107*	39	15	0
COc1ccc(NC(=O)N(C)C[C@H]2Oc3cc(-c4ccc(C)cc4)ccc3S(=O)(=O)N([C@@H](C)CO)C[C@@H]2C)cc1	0	126*	-1	-74	107*	60	-9	37*
CCCC#Cc1cnc2c(c1)C(=O)N([C@H](C)CO)C[C@H](C)[C@H](CN(C)S(=O)(=O)c1ccccc1)O2	1	46	0	-54	nt	nt	nt	nt
CO[C@@H]1CN(C)C(=O)c2cc(NC(=O)C3CCCC3)ccc2OC[C@@H](C)N(S(C)(=O)=O)C[C@@H]1C	0	-14	1	12	nt	nt	nt	nt
C[C@@H]1CN([C@@H](C)CO)C(=O)c2cccc(NC(=O)Nc3ccc(C(F)(F)F)cc3)c2O[C@H]1CN(C)Cc1ccc(Oc2ccccc2)cc1	-1	126*	0	12	109*	102*	-1	99*
SMILES	IDH1 mut inh	T cruzi growth-1	KDM4C inh	Pf Dd2 inh	T cruzi growth-2	T cruzi growth-3	3T3 cytotox	3T3 cytotox 2
C[C@@H]1CN([C@H](C)CO)C(=O)c2cccc(NC(=O)Nc3ccc4c(c3)OCO4)c2O[C@@H]1CN(C)Cc1ccc(C(=O)O)cc1	nt	-7	2	1	nt	nt	nt	nt
CC(C)C#Cc1ccc([C@H]2[C@H](CO)N3CCCCN(S(=O)(=O)Cc4ccccc4)C[C@@H]23)cc1	nt	109*	0	-17	106*	66	20	104*
COc1cccc(C(=O)Nc2ccc3c(c2)C(=O)N(C)C[C@H](OC)[C@@H](C)CN(CCc2ccccc2)[C@H](C)CO3)c1	0	84	0	-49	nt	nt	nt	nt
CN1C(=O)c2cc(NC(=O)Nc3ccc(Cl)cc3)ccc2OC[C@@H]2O[C@H](CC(=O)NCCN3CCCCC3)CC[C@@H]21	nt	103*	1	-23	108*	79	0	8
COc1cccc(S(=O)(=O)Nc2ccc3c(c2)[C@H]2C[C@H](CC(=O)NCc4ccccc4F)O[C@H](CO)[C@H]2O3)c1	0	143*	0	-44	98*	0	-16	2
N#C[C@@H]1[C@@H](c2ccccc2)[C@H](CO)N1C(=O)Cc1ccccc1	nt	100*	-2	17	44	5	-22	-9
COc1ccccc1C#Cc1ccc2c(c1)[C@H]1[C@H](CCN1C(=O)c1ccccc1)[C@H](CO)N2	nt	100*	-2	-4	106*	84	31	83*
C/C=C/c1ccc([C@H]2[C@@H](C#N)N(C(=O)Cc3ccccn3)[C@@H]2CO)cc1	nt	103*	-2	-33	98*	-1	3	?
